Assay results reported in ChEMBL document CHEMBL1795235, “Quercetin diacylglycoside analogues showing dual inhibition of DNA gyrase and topoisomerase IV as novel antibacterial agents” (J Med Chem, 2011).
In brackets after ≈: the same amount, converted by molar mass.

Legend:
[1] = Inhibition of Staphylococcus aureus DNA Topoisomerase 4-mediated decatenation of kDNA after 30 mins by densitometry
In short: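 Purchased S. aureus topoIV, one unit with 200 ng kDNA, 37 °C, 30 min. Products resolved on 1.0% agarose in TAE. IC50 of decatenation from densitometry by interpolation equation, at least three determinations.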

[2] = tested on: Staphylococcus aureus; experiment: Antibacterial activity against methicillin-resistant Staphylococcus aureus COL after 24 hrs by microdilution method; format: functional
In short: (§1)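 Broth microdilution in Mueller-Hinton broth with 0.85% NaCl, inoculum about 10^5 CFU per 100 μL. Compounds were diluted in water from 25.6 mg/mL stocks to final 2-fold series of 0.062–128 μg/mL. Plates were incubated 24 h at 35 °C. MIC was the lowest concentration at which all triplicate wells were clear, from three independent determinations.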

[3] = tested on: Enterococcus; experiment: Antibacterial activity against vancomycin resistant Enterococcus NCTC 12201 after 24 hrs by microdilution method; format: functional; settings: NCTC 12201, 24 h; in short: as §1
[4] = tested on: Staphylococcus aureus; experiment: Antibacterial activity against vancomycin-intermediate Staphylococcus aureus Mu50 after 24 hrs by microdilution method; format: functional; settings: Mu50, 24 h; in short: as §1
[5] = Inhibition of Escherichia coli DNA gyrase assessed as inhibition of pBR322 supercoiling by densitometry
In short: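 One unit of E. coli gyrase with 0.5 μg relaxed pBR322 DNA, 37 °C, 30 min. Stopped with sucrose/EDTA dye, run on 1.0% agarose in TAE. IC50 from densitometry via log-interpolation equation.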

[6] = tested on: Pseudomonas aeruginosa; experiment: Antibacterial activity against Pseudomonas aeruginosa PAO1 after 24 hrs by microdilution method; format: functional; settings: PAO1, 24 h
In short: (§2)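 Broth microdilution in Mueller-Hinton broth with 0.85% NaCl, inoculum about 10^5 CFU per 100 μL. Compounds diluted from 25.6 mg/mL stocks in water to 2-fold series, final 0.062–128 μg/mL. […] Three independent determinations.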

[7] = tested on: Staphylococcus aureus; experiment: Antibacterial activity against methicillin-resistant Staphylococcus aureus N315 after 24 hrs by microdilution method; format: functional; settings: N315, 24 h; in short: as §1
[8] = tested on: Staphylococcus aureus; experiment: Antibacterial activity against methicillin-resistant Staphylococcus aureus OM481 after 24 hrs by microdilution method; format: functional; settings: OM481, 24 h; in short: as §1
[9] = tested on: Staphylococcus aureus; experiment: Antibacterial activity against methicillin-susceptible Staphylococcus aureus 209P after 24 hrs by microdilution method; format: functional; in short: as §1
[10] = tested on: Streptococcus pneumoniae; experiment: Antibacterial activity against Streptococcus pneumoniae R6 after 24 hrs by microdilution method; format: functional; settings: R6, 24 h; in short: as §2
[11] = tested on: Escherichia coli; experiment: Antibacterial activity against Escherichia coli K-12 after 24 hrs by microdilution method; format: functional; settings: K-12, 24 h; in short: as §2
[12] = tested on: Enterococcus; experiment: Antibacterial activity against vancomycin resistant Enterococcus FN-1 after 24 hrs by microdilution method; format: functional; settings: FN-1, 24 h; in short: as §1
[13] = tested on: Staphylococcus aureus; experiment: Antibacterial activity against methicillin-resistant Staphylococcus aureus OM584 after 24 hrs by microdilution method; format: functional; settings: OM584, 24 h; in short: as §1
[14] = Inhibition of Escherichia coli DNA topoisomerase 4 subunit ParC/DNA topoisomerase 4 subunit ParE-mediated decatenation of kDNA by densitometry
In short: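 Purchased E. coli topoIV kit enzyme, one unit with 200 ng kDNA, 37 °C, 30 min. Buffer: 50 mM HEPES-KOH pH 7.6, 5 mM magnesium acetate, 100 mM potassium glutamate, 10 mM DTT, 1 mM ATP, 40% glycerol. Gel on 1.0% agarose in TAE. IC50 of decatenation from densitometry by interpolation equation, at least three determinations.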

Compound | IC50 [1] [nM] | MIC [2] [µg/mL] | MIC [3] [µg/mL] | MIC [4] [µg/mL] | IC50 [5] [nM] | MIC [6] [µg/mL] | MIC [7] [µg/mL] | MIC [8] [µg/mL] | MIC [9] [µg/mL] | MIC [10] [µg/mL] | MIC [11] [µg/mL] | MIC [12] [µg/mL] | MIC [13] [µg/mL] | IC50 [14] [nM]
CCn1cc(C(=O)O)c(=O)c2cc(F)c(N3CCNCC3)cc21 [NORFLOXACIN] | 3500 | 1 (≈ 3.13 µM) | 4 (≈ 12.5 µM) | > 128 | 90 | 0.25 (≈ 0.783 µM) | 2 (≈ 6.26 µM) | 64 (≈ 200 µM) | 0.5 (≈ 1.57 µM) | 0.25 (≈ 0.783 µM) | 0.25 (≈ 0.783 µM) | > 128 | 128 (≈ 401 µM) | 
Cc1ccc(CCC(=O)OC[C@H]2O[C@@H](Oc3c(-c4ccc(O)c(O)c4)oc4cc(O)cc(O)c4c3=O)[C@H](OC(=O)CCc3ccc(C)cc3)[C@@H](O)[C@H]2O)cc1 | 1490 | 1 (≈ 1.32 µM) | 0.5 (≈ 0.661 µM) | 0.5 (≈ 0.661 µM) | 2090 | > 128 | 0.25 (≈ 0.33 µM) | 0.25 (≈ 0.33 µM) | 0.25 (≈ 0.33 µM) | 0.25 (≈ 0.33 µM) | > 128 | 0.5 (≈ 0.661 µM) | 0.25 (≈ 0.33 µM) | 9460
O=C(Cc1ccc(F)cc1)OC[C@H]1O[C@@H](Oc2c(-c3ccc(O)c(O)c3)oc3cc(O)cc(O)c3c2=O)[C@H](OC(=O)Cc2ccc(F)cc2)[C@@H](O)[C@H]1O | 460 | 8 (≈ 10.9 µM) | 0.5 (≈ 0.679 µM) | 1 (≈ 1.36 µM) | 1050 | > 128 | 1 (≈ 1.36 µM) | 1 (≈ 1.36 µM) | 1 (≈ 1.36 µM) | 1 (≈ 1.36 µM) | > 128 | 0.5 (≈ 0.679 µM) | 1 (≈ 1.36 µM) | 10200
CCOc1ccc(C(=O)O[C@H]2[C@H](Oc3c(-c4ccc(O)c(O)c4)oc4cc(O)cc(O)c4c3=O)O[C@H](CO)[C@@H](O)[C@@H]2OC(=O)c2ccc(OCC)cc2)cc1 | 1980 | 4 (≈ 5.26 µM) | 4 (≈ 5.26 µM) | 1 (≈ 1.31 µM) |  |  | 1 (≈ 1.31 µM) | 2 (≈ 2.63 µM) | 1 (≈ 1.31 µM) | 1 (≈ 1.31 µM) |  | 2 (≈ 2.63 µM) | 2 (≈ 2.63 µM) | 11000
Cc1ccc(CCC(=O)O[C@H]2[C@H](Oc3c(-c4ccc(O)c(O)c4)oc4cc(O)cc(O)c4c3=O)O[C@H](CO)[C@@H](O)[C@@H]2OC(=O)CCc2ccc(C)cc2)cc1 | 2020 | 4 (≈ 5.29 µM) | 4 (≈ 5.29 µM) | 1 (≈ 1.32 µM) |  |  | 1 (≈ 1.32 µM) | 2 (≈ 2.64 µM) | 1 (≈ 1.32 µM) | 1 (≈ 1.32 µM) |  | 2 (≈ 2.64 µM) | 2 (≈ 2.64 µM) | 11600
CC(=O)OC[C@H]1O[C@@H](Oc2c(-c3ccc(O)c(O)c3)oc3cc(O)cc(O)c3c2=O)[C@H](OC(C)=O)[C@@H](OC(C)=O)[C@H]1OC(C)=O |  | 128 (≈ 202 µM) | 32 (≈ 50.6 µM) | 64 (≈ 101 µM) |  | > 128 | 64 (≈ 101 µM) | 32 (≈ 50.6 µM) | 64 (≈ 101 µM) | 64 (≈ 101 µM) | > 128 | 32 (≈ 50.6 µM) | 32 (≈ 50.6 µM) | 
O=C(CCCCc1ccc(F)cc1)OC[C@H]1O[C@@H](Oc2c(-c3ccc(O)c(O)c3)oc3cc(O)cc(O)c3c2=O)[C@H](OC(=O)CCCCc2ccc(F)cc2)[C@@H](O)[C@H]1O | 4050 | 16 (≈ 19.5 µM) | 16 (≈ 19.5 µM) | 16 (≈ 19.5 µM) | 5020 | > 128 | 2 (≈ 2.44 µM) | 4 (≈ 4.87 µM) | 4 (≈ 4.87 µM) | 8 (≈ 9.75 µM) | > 128 | 16 (≈ 19.5 µM) | 4 (≈ 4.87 µM) | > 12000
CO[C@@H]1[C@@H](OC(N)=O)[C@@H](O)[C@H](Oc2ccc3c(O)c(NC(=O)c4ccc(O)c(CC=C(C)C)c4)c(=O)oc3c2C)OC1(C)C [NOVOBIOCIN] |  | 0.25 (≈ 0.408 µM) | 2 (≈ 3.26 µM) | 8 (≈ 13.1 µM) |  | 8 (≈ 13.1 µM) | 0.13 (≈ 0.212 µM) | 0.25 (≈ 0.408 µM) | 0.13 (≈ 0.212 µM) | 0.25 (≈ 0.408 µM) | 8 (≈ 13.1 µM) | > 128 | 0.25 (≈ 0.408 µM) | 110
